# Active and inactive are the calls of the source. The rule behind the calls is not given here.
# How the values were obtained:
# Hepatitis B virus [1] = experiment: Antiviral activity against HBV genotype D in hydrodynamic injection-based C57BL/6 mouse model of HBV infection assessed as inhibition of serum HBV DNA level at 100 mg/kg, po dosed twice daily for 7 days by real-time PCR analysis; assay type: functional, organism-based
# [2] = Clearance in C57BL/6 mouse at 20 mg/kg, iv measured from 5 mins to 24 hrs by HPLC analysis; assay type: ADME, organism-based; settings: in vivo
# Outline: (§1)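 Male C57BL/6 mice, n=3. Dosing 20 mg/kg i.v. or 100 mg/kg p.o. of parent; prodrug p.o. at 100 or 200 mg/kg. The parent compound was measured in blood/plasma and in liver from 5 min onward. Readouts were Cmax, Tmax, t1/2, CL, AUC and oral bioavailability.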
# [3] = Cytotoxicity in human HepAD38 cells assessed as induction of cell killing; assay type: cell-based
# Hepatitis B virus [4] = experiment: Antiviral activity against HBV infected in human HepAD38 cells assessed as inhibition of intracellular viral DNA accumulation at 2 uM for 4 days by qPCR or qRT-PCR relative to control; assay type: functional, organism-based
# Outline: (§2)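 HepAD38 or HepG2.2.15 cells were treated at 2 µM for 4 days, with medium replaced every 2 days. Intracellular and extracellular DNA and RNA were quantified by qPCR or qRT-PCR, and HBeAg and HBsAg by ELISA. Results were compared with DMSO vehicle as mean ± SD, using a two-tailed t-test.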
# Hepatitis B virus [5] = experiment: Antiviral activity against HBV infected in human HepG2.2.15 cells assessed as inhibition of intracellular viral RNA accumulation at 2 uM for 4 days by qPCR or qRT-PCR relative to control; assay type: functional, organism-based; settings: HepG2 2.2.15; outline: as §2
# Hepatitis B virus [6] = experiment: Antiviral activity against HBV genotype D in hydrodynamic injection-based C57BL/6 mouse model of HBV infection assessed as inhibition of liver HBV DNA level at 50 mg/kg, po dosed twice daily for 7 days by real-time PCR analysis; assay type: functional, organism-based
# [7] = Cytotoxicity in human HepG2 cells assessed as induction of cell killing; assay type: cell-based
# Hepatitis B virus [8] = experiment: Antiviral activity against HBV genotype D in hydrodynamic injection-based C57BL/6 mouse model of HBV infection assessed as inhibition of liver HBV DNA level at 100 mg/kg, po dosed twice daily for 7 days by real-time PCR analysis; assay type: functional, organism-based
# Hepatitis B virus [9] = experiment: Antiviral activity against HBV infected in human HepG2.2.15 cells assessed as reduction in viral DNA levels incubated for 6 days by PCR analysis; assay type: functional, organism-based; settings: HepG2 2.2.15, 144 h
# Hepatitis B virus [10] = experiment: Antiviral activity against HBV genotype D in hydrodynamic injection-based C57BL/6 mouse model of HBV infection assessed as inhibition of HBV replication at 50 mg/kg, po dosed once daily for 7 days by real-time PCR analysis; assay type: functional, organism-based
# [11] = Drug level in C57BL/6 mouse liver at 100 mg/kg, po measured after 5 mins by HPLC analysis; assay type: ADME, organism-based; settings: in vivo
# [12] = Cmax in C57BL/6 mouse liver at 100 mg/kg, po measured from 5 mins to 24 hrs by HPLC analysis; assay type: ADME, organism-based; parameters: dose 100 mg/kg, route oral; settings: in vivo; outline: as §1
# [13] = Selectivity index, ratio of CC50 for cytotoxicity in human HepAD38 cells assessed as induction of cell killing to EC50 for antiviral activity against HBV infected in human HepAD38 cells assessed as reduction in viral DNA levels incubated for 6 days by PCR analysis; assay type: toxicity, cell-based; settings: read-out: Ratio CC50/EC50
# [14] = AUC in C57BL/6 mouse liver at 20 mg/kg, iv measured from 5 mins to 24 hrs by HPLC analysis; assay type: ADME, organism-based; parameters: time lower 0.083 hr, dose 20 mg/kg, time upper 24 hr, route intravenous; settings: in vivo; outline: as §1
# Hepatitis B virus [15] = experiment: Antiviral activity against HBV infected in human HepAD38 cells assessed as reduction in viral DNA levels incubated for 6 days by PCR analysis; assay type: functional, organism-based; settings: HePAD38, 144 h
# [16] = Tmax in C57BL/6 mouse blood at 100 mg/kg, po measured from 5 mins to 24 hrs by HPLC analysis; assay type: ADME, organism-based
# Outline: (§3)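 Male C57BL/6 mice, single oral dose of prodrug at 100 or 200 mg/kg; blood and liver levels of the parent compound measured over time; N=3; Tmax taken from the concentration–time profiles.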
# Hepatitis B virus [17] = experiment: Antiviral activity against HBV infected in human HepG2.A64 cells containing reverse transcriptase L180M/T184L/M204V mutant assessed as reduction in viral replication incubated for 6 days by PCR analysis; assay type: functional, organism-based; settings: HepG2.A64, 144 h
# Outline: (§4)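 Wild-type HBV replication measured in HepAD38 and HepG2.2.15 cells, lamivudine/entecavir-resistant HBV in HepG2.A64 cells (rtL180M+rtT184L+rtM204V) and multidrug-resistant HBV in HepG2.1403F cells (rtL180M+rtM204V+rtS202G+rtN236T). Read-out is reduction of HBV DNA. EC50 is reported as mean ± SD.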
# Hepatitis B virus [18] = experiment: Inhibition of HBsAg secretion in HBV infected human HepAD38 cells at 2 uM for 4 days by ELISA; assay type: functional, organism-based; outline: as §2
# [19] = AUC in C57BL/6 mouse plasma at 20 mg/kg, iv measured from 5 mins to 24 hrs by HPLC analysis; assay type: ADME, organism-based; parameters: dose 20 mg/kg, time upper 24 hr, time lower 0.083 hr, route intravenous; outline: as §1
# Hepatitis B virus [20] = experiment: Inhibition of HBsAg secretion in HBV infected human HepG2.2.15 cells at 2 uM for 4 days by ELISA; assay type: functional, organism-based; settings: HepG2 2.2.15; outline: as §2
# [21] = Oral bioavailability in C57BL/6 mouse liver at 100 mg/kg measured from 5 mins to 24 hrs by HPLC analysis; assay type: ADME, organism-based; outline: as §1
# Hepatitis B virus [22] = experiment: Antiviral activity against HBV infected in human HepG2.2.15 cells assessed as inhibition of intracellular viral DNA accumulation at 2 uM for 4 days by qPCR or qRT-PCR relative to control; assay type: functional, organism-based; settings: HepG2 2.2.15; outline: as §2
# Hepatitis B virus [23] = experiment: Antiviral activity against HBV genotype D in hydrodynamic injection-based C57BL/6 mouse model of HBV infection assessed as inhibition of serum HBV DNA level at 50 mg/kg, po dosed twice daily for 7 days by real-time PCR analysis; assay type: functional, organism-based
# [24] = Tmax in C57BL/6 mouse liver at 100 mg/kg, po measured from 5 mins to 24 hrs by HPLC analysis; assay type: ADME, organism-based; outline: as §3
# [25] = Half life in C57BL/6 mouse at 20 mg/kg, iv measured from 5 mins to 24 hrs by HPLC analysis; assay type: ADME, organism-based; settings: in vivo; outline: as §1
# Hepatitis B virus [26] = experiment: Antiviral activity against multidrug-resistant HBV infected in human HepG2.1403F cells assessed as reduction in viral replication incubated for 6 days by PCR analysis; assay type: functional, organism-based; settings: 144 h; outline: as §4
# [27] = AUC in C57BL/6 mouse plasma at 100 mg/kg, po measured from 5 mins to 24 hrs by HPLC analysis; assay type: ADME, organism-based; parameters: time upper 24 hr, dose 100 mg/kg, time lower 0.083 hr, route oral; outline: as §1
# [28] = Cmax in C57BL/6 mouse blood at 100 mg/kg, po measured from 5 mins to 24 hrs by HPLC analysis; assay type: ADME, organism-based; parameters: dose 100 mg/kg, route oral; outline: as §1
# Hepatitis B virus [29] = experiment: Antiviral activity against HBV infected in human HepAD38 cells assessed as inhibition of intracellular viral RNA accumulation at 2 uM for 4 days by qPCR or qRT-PCR relative to control; assay type: functional, organism-based; outline: as §2
# [30] = Intrinsic clearance in mouse liver microsomes; assay type: ADME, Microsome; settings: read-out: CLH
# [31] = AUC in C57BL/6 mouse liver at 100 mg/kg, po measured from 5 mins to 24 hrs by HPLC analysis; assay type: ADME, organism-based; parameters: time 0.083-24 hr, dose 100 mg/kg, route oral; settings: in vivo; outline: as §1
# [32] = Solubility in pH 6.8 phosphate buffer at 1 mg at 25 degC by HPLC analysis; assay type: physicochemical; settings: BLD = below limit of detection
# Outline: (§5)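 Solubility determined in water or 0.067 M phosphate buffer at pH 5.8, 6.8 and 7.4. Values are reported in mg/mL; ND means below the detection limit.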
# [33] = Half life in mouse plasma by HPLC analysis; assay type: ADME, cell-free
# Outline: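 Prodrug incubated in plasma at 37 °C, with percent remaining determined by HPLC to derive half-life.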
# [34] = Stability in pH 7.4 buffer assessed as compound hydrolysis level after 2 hrs at 37 degC by HPLC analysis; assay type: physicochemical; settings: pH 7.4, 2 h
# Outline: (§6)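 Prodrug incubated in buffer (0.1 M HCl, pH 5.8, 6.8 or 7.4) at 37 °C; percent of compound remaining determined by HPLC; remaining percentage reported after 3 h, stability meaning no hydrolysis after 2 h.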
# [35] = Stability in 0.1M HCl solution assessed as compound remaining level at 37 degC by HPLC analysis; assay type: physicochemical; settings: buffer; outline: as §6
# [36] = Solubility in pH 5.8 phosphate buffer at 1 mg at 25 degC by HPLC analysis; assay type: physicochemical; outline: as §5
# [37] = Solubility in water at 1 mg at 25 degC by HPLC analysis; assay type: physicochemical; outline: as §5
# [38] = Stability in pH 6.8 buffer assessed as compound remaining level at 37 degC by HPLC analysis; assay type: physicochemical; outline: as §6
# Hepatitis B virus [39] = experiment: Antiviral activity against HBV genotype D in hydrodynamic injection-based C57BL/6 mouse model of HBV infection assessed as inhibition of HBV replication at 100 mg/kg, po dosed once daily for 7 days by real-time PCR analysis; assay type: functional, organism-based
# [40] = Cytotoxicity in human HepG2 cells assessed as induction of cell killing
# Hepatitis B virus [41] = experiment: Antiviral activity against HBV infected in human HepG2.2.15 cells; assay type: functional, organism-based; settings: HepG2 2.2.15
structure (smiles),measurement,setting,value
Cc1cc(Nc2nn(C3CC3)c3cnc(S(=O)(=O)N4CCC(O)CC4)cc23)ccc1F,Activity,Hepatitis B virus [1],inactive
same,clearance,[2],2.33 mL/min
same,CC50,[3],> 100000 nM
same,inhibition,Hepatitis B virus [4],Active
same,inhibition,Hepatitis B virus [5],Active
same,Activity,Hepatitis B virus [6],inactive
same,CC50,[7],> 100000 nM
same,Activity,Hepatitis B virus [8],inactive
same,EC50,Hepatitis B virus [9],3.5 nM
same,Activity,Hepatitis B virus [10],inactive
same,Drug uptake,[11],> 10 nmol/g
same,Cmax,[12],32 nmol/g
same,selectivity ratio at 144 h,[13],> 2940
same,AUC,[14],62 nmol·h/g
same,EC50,Hepatitis B virus [15],34 nM
same,Tmax,[16],30 min
same,EC50,Hepatitis B virus [17],0.25 nM
same,inhibition,Hepatitis B virus [18],inactive
same,AUC,[19],2600 ng·h/mL
same,inhibition,Hepatitis B virus [20],inactive
same,bioavailability,[21],12%
same,inhibition,Hepatitis B virus [22],Active
same,Activity,Hepatitis B virus [23],inactive
same,Tmax,[24],30 min
same,half-life,[25],37.8 min
same,EC50,Hepatitis B virus [26],0.33 nM
same,AUC,[27],1580 ng·h/mL
same,Cmax,[28],1190 nM
same,inhibition,Hepatitis B virus [29],Active
same,microsomal CLint,[30],10.3 µL/min/mg
same,AUC,[31],142 nmol·h/g
same,solubility,[32],Bld
Cc1cc(Nc2nn(C3CC3)c3cnc(S(=O)(=O)N4CCC(OC(=O)CN(C)C)CC4)cc23)ccc1F.O=C(O)C(F)(F)F,half-life,[33],47.2 min
same,Stability,[34],Stable
same,Stability,[35],Stable
same,solubility,[36],290 µg/mL
same,solubility,[37],1510 µg/mL
same,Stability,[38],Unstable
same,solubility,[32],Bld
CC[C@@H](C)NS(=O)(=O)c1ccc(F)c(C(=O)Nc2ccc(F)c(F)c2)c1,CC50,[7],39800 nM
same,Activity,Hepatitis B virus [39],inactive
same,EC50,Hepatitis B virus [9],280 nM
same,selectivity ratio at 144 h,[13],129
same,EC50,Hepatitis B virus [15],310 nM
same,EC50,Hepatitis B virus [17],48 nM
same,CC50,[40],39800 nM
same,EC50,Hepatitis B virus [26],74 nM
COC(=O)C1=C(C)NC(c2ncc(F)cc2F)=N[C@H]1c1ccc(F)cc1Cl,EC50,Hepatitis B virus [41],53 nM

# From ChEMBL document CHEMBL4602735, “Discovery of (1H-Pyrazolo[3,4-c]pyridin-5-yl)sulfonamide Analogues as Hepatitis B Virus Capsid Assembly Modulators by Conformation Constraint” (J Med Chem, 2020)
